{"source": "paper PMC8038854", "about": "(Biochemical Journal, 2021)", "key": {"[1]": {"target": "Scribble PDZ1 Q808H (human) (UniProt Q14160)", "sequence (Q14160 728-815 Q808H)": "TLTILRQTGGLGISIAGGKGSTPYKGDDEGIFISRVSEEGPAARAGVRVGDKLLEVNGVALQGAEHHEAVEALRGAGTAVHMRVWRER", "assay": "ITC"}, "[2]": {"target": "Scribble PDZ1 Q808H (human) (UniProt Q14160)", "assay": "ITC", "remark": "listed apart in the source"}, "[3]": {"target": "Scribble PDZ2 R896A (human) (UniProt Q14160)", "assay": "ITC"}, "[4]": {"target": "Scribble PDZ3 R1044Q (human) (UniProt Q14160)", "assay": "ITC"}, "[5]": {"target": "Scribble PDZ1 H793A (human) (UniProt Q14160)", "sequence (Q14160 728-815 H793A)": "as the sequence (Q14160 728-815 Q808H) above, with H66A, H81Q counted along it", "assay": "ITC"}, "Scrib PDZ1 WT (728–815)": {"target": "Scrib PDZ1 WT (728–815) (Homo sapiens, UniProt Q14160)", "sequence (Q14160 728-815)": "as the sequence (Q14160 728-815 Q808H) above, with H81Q counted along it", "assay": "Isothermal titration calorimetry", "assay_type": "binding", "summary_of_the_method": "(§1)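 Recombinant human Scribble PDZ domains (wild type or point mutant) were expressed in E. coli BL21(DE3) pLysS as GST or MBP fusions and purified. Synthetic 8-mer C-terminal PBM peptides, including a pan-PDZ positive-control peptide, were titrated into protein in 25 mM Hepes pH 7.5, 150 mM NaCl at 25°C. There were 20 injections spaced 180 s apart. KD came from a 1:1 model, with ±SD from at least three independent experiments.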"}, "Scrib PDZ1 Q808H": {"target": "Scrib PDZ1 Q808H (Homo sapiens, UniProt Q14160, Q808H)", "sequence (Q14160 728-815 Q808H)": "as the sequence (Q14160 728-815 Q808H) above", "assay": "ITC of PBM peptides against Scrib PDZ1 Q808H", "assay_type": "binding", "summary_of_the_method": "as §1"}, "Scrib PDZ3 R1044Q": {"target": "T1, Scrib PDZ3 R1044Q (Homo sapiens, UniProt Q14160, R1044Q)", "T1 sequence (Q14160 1002-1094 R1044Q)": "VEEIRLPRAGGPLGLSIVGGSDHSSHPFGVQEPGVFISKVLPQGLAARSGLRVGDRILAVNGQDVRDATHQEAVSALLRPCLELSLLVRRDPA", "assay": "ITC of PBM peptides against Scrib PDZ3 R1044Q", "assay_type": "binding", "summary_of_the_method": "as §1"}, "[6]": {"target": "T2, Scrib PDZ3 WT (1002–1094) (Homo sapiens, UniProt Q14160)", "T2 sequence (Q14160 1002-1094)": "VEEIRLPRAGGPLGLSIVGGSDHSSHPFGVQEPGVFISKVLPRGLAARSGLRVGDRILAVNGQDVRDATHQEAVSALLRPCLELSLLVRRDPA", "assay": "ITC of PBM peptides against Scrib PDZ3 WT", "assay_type": "binding", "summary_of_the_method": "as §1"}, "Scrib PDZ2 WT (860–950)": {"target": "T3, Scrib PDZ2 WT (860–950) (Homo sapiens, UniProt Q14160)", "T3 sequence (Q14160 860-950)": "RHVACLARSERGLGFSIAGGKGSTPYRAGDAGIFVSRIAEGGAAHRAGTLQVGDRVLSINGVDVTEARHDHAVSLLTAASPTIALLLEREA", "assay": "ITC of PBM peptides against Scrib PDZ2 WT", "assay_type": "binding", "summary_of_the_method": "as §1"}, "Scribble PDZ1 H793A": {"target": "Scribble PDZ1 H793A (human, UniProt Q14160 728-815, H793A)", "sequence (Q14160 728-815 H793A)": "as the sequence (Q14160 728-815 Q808H) above, with H66A, H81Q counted along it", "assay": "ITC"}, "Scribble PDZ2 H928A": {"target": "T4, Scribble PDZ2 H928A (human, UniProt Q14160 860-950, H928A)", "T4 sequence (looked up)": "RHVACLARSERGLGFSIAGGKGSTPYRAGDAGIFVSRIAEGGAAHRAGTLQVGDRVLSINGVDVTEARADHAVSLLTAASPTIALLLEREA", "assay": "ITC"}, "Scribble PDZ3 P1043L": {"target": "T5, Scribble PDZ3 P1043L (human, UniProt Q14160 1002-1094, P1043L)", "T5 sequence (looked up)": "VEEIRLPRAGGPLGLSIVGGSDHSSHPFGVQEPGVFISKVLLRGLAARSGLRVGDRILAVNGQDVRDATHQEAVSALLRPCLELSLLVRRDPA", "assay": "ITC"}, "Scribble PDZ3 R1044Q": {"target": "T6, Scribble PDZ3 R1044Q (human, UniProt Q14160 1002-1094, R1044Q)", "T6 sequence (looked up)": "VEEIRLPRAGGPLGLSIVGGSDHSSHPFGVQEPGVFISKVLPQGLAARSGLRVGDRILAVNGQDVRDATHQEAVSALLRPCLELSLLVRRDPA", "assay": "ITC"}, "Scribble PDZ1 Q808H": {"target": "Scribble PDZ1 Q808H (human, UniProt Q14160 728-815, Q808H)", "sequence (Q14160 728-815 Q808H)": "as the sequence (Q14160 728-815 Q808H) above", "assay": "ITC"}, "Scribble PDZ1 E814G": {"target": "Scribble PDZ1 E814G (human, UniProt Q14160 728-815, E814G)", "sequence (Q14160 728-815 E814G)": "as the sequence (Q14160 728-815 Q808H) above, with H81Q, E87G counted along it", "assay": "ITC"}, "Scribble PDZ2 R896A": {"target": "T7, Scribble PDZ2 R896A (human, UniProt Q14160 860-950, R896A)", "T7 sequence (looked up)": "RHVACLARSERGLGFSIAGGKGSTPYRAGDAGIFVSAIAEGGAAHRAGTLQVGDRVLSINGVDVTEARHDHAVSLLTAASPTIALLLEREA", "assay": "ITC"}}, "note": "Read-outs that look alike come from different tables or passages of the source. Peptide text beside a SMILES is read from it.", "data": [{"molecule": "beta-PIX C-terminal peptide", "values": [{"measurement": "Kd", "setting": "[1]", "result": 10.4, "unit": "µM"}, {"measurement": "Kd", "setting": "[2]", "result": 3.11, "unit": "µM"}, {"measurement": "Kd", "setting": "[3]", "result": 189, "unit": "µM"}, {"measurement": "Kd", "setting": "[4]", "result": 14.1, "unit": "µM"}, {"measurement": "Kd", "setting": "[5]", "result": 62.8, "unit": "µM"}]}, {"molecule": "CC(C)C[C@H](NC(=O)[C@@H](N)CCCNC(=N)N)C(=O)N[C@@H](CCC(N)=O)C(=O)N[C@@H](CO)C(=O)N[C@@H](CCC(=O)O)C(=O)N[C@H](C(=O)N[C@@H](CO)C(=O)N[C@H](C(=O)O)C(C)C)[C@@H](C)O", "note": "[Vangl2] (H-RLQSETSV-OH)", "values": [{"measurement": "Kd", "setting": "Scrib PDZ1 WT (728–815)", "result": "24.5 ± 3.9", "unit": "µM"}, {"measurement": "Kd", "setting": "Scrib PDZ1 Q808H", "result": "10.4 ± 0.27", "unit": "µM"}, {"measurement": "Kd", "setting": "Scrib PDZ3 R1044Q", "result": "20.9 ± 4.67", "unit": "µM"}, {"measurement": "Kd", "setting": "[6]", "result": "40.2 ± 3.92", "unit": "µM"}, {"measurement": "Kd", "setting": "Scrib PDZ2 WT (860–950)", "result": "45.1 ± 4.92", "unit": "µM"}]}, {"molecule": "APC C-terminal peptide", "values": [{"measurement": "Kd", "setting": "[2]", "result": 6.06, "unit": "µM"}, {"measurement": "Kd", "setting": "[3]", "result": 30.6, "unit": "µM"}, {"measurement": "Kd", "setting": "[4]", "result": 27.4, "unit": "µM"}]}, {"molecule": "RSWFETWV", "note": "[superpeptide (synthetic pan-PDZ binding peptide)]", "values": [{"measurement": "Kd", "setting": "Scribble PDZ1 H793A", "result": 2.18, "unit": "µM"}, {"measurement": "Kd", "setting": "Scribble PDZ2 H928A", "result": 27.7, "unit": "µM"}, {"measurement": "Kd", "setting": "Scribble PDZ3 P1043L", "result": 9.75, "unit": "µM"}, {"measurement": "Kd", "setting": "Scribble PDZ3 R1044Q", "result": 7.22, "unit": "µM"}, {"measurement": "Kd", "setting": "Scribble PDZ1 Q808H", "result": 2.73, "unit": "µM"}, {"measurement": "Kd", "setting": "Scribble PDZ1 E814G", "result": 2.36, "unit": "µM"}, {"measurement": "Kd", "setting": "Scribble PDZ2 R896A", "result": 7.8, "unit": "µM"}]}, {"molecule": "RLQSETSV", "note": "[Vangl2 C-terminal PBM peptide (RLQSETSV)]", "values": [{"measurement": "Kd", "setting": "Scribble PDZ1 H793A", "result": 29.9, "unit": "µM"}, {"measurement": "Kd", "setting": "Scribble PDZ2 R896A", "result": 26.7, "unit": "µM"}]}]}
